From ChEMBL document CHEMBL1128748, “Novel acridine-triazenes as prototype combilexins: synthesis, DNA binding, and biological activity” (J Med Chem, 1995)

Columns and labels:
Nucleic Acid [1] = assay: Induced change in DNA-melting (deltaTm) with [poly(dG-dC)]2 at […]; type: functional
Procedure, shortened: (§1)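 Thermal denaturation in stoppered quartz cuvettes. DNA in 10 mM sodium phosphate, 1 mM EDTA, at pH 6.00 (CT-DNA, poly(dA-dT), poly(dG-dC)) or pH 7.00 (CT-DNA only). Working DNA 100 μM; ligand added in DMSO to 20 μM final (drug:DNA 1:5). DMSO up to 6.25% v/v, with linear correction. Heated at 1 °C/min and followed by A260. ΔTm is ligand minus drug-free control, mean of three.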

Nucleic Acid [2] = assay: Inhibitory concentration against ethidium in DNA-binding assay with [poly(dA-dT)]2 (synthetic oligonucleotide); type: nucleic-acid assay
Procedure, shortened: (§2)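 Quenching of DNA-bound ethidium at pH 5.0 (9.3 mM NaCl, 2 mM NaOAc, 0.1 mM EDTA, ionic strength 0.01 M). Synthetic DNA 20 μM with 2 μM ethidium bromide, 20 °C. Drug added serially from about 5 mM DMSO stock. Excitation 546 nm, emission 595 nm. Q is the drug concentration giving 50% fluorescence loss, mean of three.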

Calf thymus DNA [3] = assay: Inhibitory concentration against ethidium in DNA-binding assay; type: nucleic-acid assay; settings: Bos taurus
Procedure, shortened: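 Ethidium displacement from CT-DNA at pH 5.0 (9.3 mM NaCl, 2 mM NaOAc, 0.1 mM EDTA), with 1.26 μM ethidium bromide and 1 μM CT-DNA, 20 °C. Drug added serially from about 5 mM DMSO stock. Excitation 546 nm, emission 595 nm. CC50 is the concentration halving bound-ethidium fluorescence, mean of three.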

A2780 = assay: Concentration required to inhibit the cell growth by 50 % after 96 hr […].; type: functional, cell-based; settings: Homo sapiens, A2780, 96 h
Procedure, shortened: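 A2780 cells in DMEM with 10% FCS, glutamine, insulin and hydrocortisone, plated at (0.1–5) × 10³ per well and attached overnight. DMSO stocks (≤0.5% v/v) were diluted in pH 7.0 buffer. Continuous drug exposure for 96 h. TCA fixation, sulforhodamine B staining, Tris solubilization, absorbance at 540 nm. IC50 taken against solvent-treated drug-free controls.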

L1210 [4] = assay: Concentration required to inhibit the cell growth by 50 % after 48 hr in L1210 leukemic cells.; type: functional, cell-based; settings: Mus musculus, L1210, 48 h
Procedure, shortened: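 Mouse L1210 leukemia cells at 5 × 10³ cells/mL. Exposed to drug for 48 h at 37 °C; stocks held ≤0.5% v/v DMSO. Surviving cells were counted with a Coulter counter against drug-free controls to give IC50. Run in duplicate.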

Calf thymus DNA [5] = assay: Change in DNA-melting (deltaTm) with calf thymus DNA at pH 7.0; type: functional; settings: Bos taurus; procedure, shortened: as §1
Nucleic Acid [6] = assay: Induced change in DNA-melting (deltaTm) with [poly(dA-dT)]2 at […]; type: functional; procedure, shortened: as §1
Nucleic Acid [7] = assay: Inhibitory concentration against ethidium in DNA-binding assay with [poly(dG-dC)]2 (synthetic oligonucleotide); type: nucleic-acid assay; procedure, shortened: as §2
Calf thymus DNA [8] = assay: Change in DNA-melting (deltaTm) with calf thymus DNA at […]; type: functional; settings: Bos taurus; procedure, shortened: as §1
L1210 [9] = assay: Inhibitory concentration against L1210 leukemic cell proliferation over 24 hr; settings: Mus musculus, L1210, 24 h
Nucleic Acid [10] = assay: Inhibitory concentration against DNA-bound ethidium for cytotoxicity; type: functional
Calf thymus DNA [11] = assay: Induced change in DNA-biphasic melting (deltaTm) with calf thymus DNA at […]; type: functional; settings: Bos taurus; procedure, shortened: as §1
Calf thymus DNA [12] = assay: (§3) Induced change in DNA-melting (deltaTm) with calf thymus DNA at pH 7.0; type: nucleic-acid assay; settings: Bos taurus; procedure, shortened: as §1
Nucleic Acid [13] = assay: Induced change in DNA-melting (deltaTm) with [poly(dA-dT)]2 at pH 65.0; type: functional; procedure, shortened: as §1
Calf thymus DNA [14] = assay: Induced change in DNA-biphasic melting (deltaTm) with calf thymus DNA at pH 7.0; type: functional; settings: Bos taurus; procedure, shortened: as §1
Calf thymus DNA [15] = assay: as §3; type: functional; settings: Bos taurus; procedure, shortened: as §1
Calf thymus DNA [16] = assay: Induced change in DNA-melting (deltaTm) with calf thymus DNA at […]; type: functional; settings: Bos taurus; procedure, shortened: as §1

Row | Compound | Tm shift (Nucleic Acid [1]) | Q (Nucleic Acid [2]) | Q (Calf thymus DNA [3]) | IC50 (A2780) | IC50 (L1210 [4]) | Tm shift (Calf thymus DNA [5]) | Tm shift (Nucleic Acid [6]) | Q (Nucleic Acid [7]) | Tm shift (Calf thymus DNA [8]) | IC50 (L1210 [9]) | CC50 (Nucleic Acid [10]) | Tm shift (Calf thymus DNA [11]) | Tm shift (Calf thymus DNA [12]) | Tm shift degreeC (Nucleic Acid [13]) | Tm shift (Calf thymus DNA [14]) | Tm shift (Calf thymus DNA [15]) | Tm shift (Calf thymus DNA [16])
1 | Nc1ccc2c(-c3ccccc3)c3ccc(N)cc3nc2c1 | 3.3 °C | 22 µM | 19 µM | 1.2 µM | 2 µM | 6.9 °C | 20.3 °C | 16 µM | 11.7 °C | – | – | – | – | – | – | – | –
2 | COc1cc(NS(C)(=O)=O)ccc1Nc1c2ccccc2nc2ccccc12 [AMSACRINE] | – | 25 µM | 3.8 µM | 0.1 µM | – | 1 °C | 4 °C | 4.5 µM | – | 0.05 µM | 8.9 µM | – | – | – | – | – | –
3 | Cc1nc(-c2c3ccccc3nc3ccccc23)sc1CCOC(=O)c1ccc(N/N=N/c2ccc(C(=O)OCCN3CCOCC3)cc2)cc1 | – | 17 µM | 28 µM | 2.6 µM | 32 µM | – | 0.9 °C | 39 µM | – | – | 6.1 µM | 2.4 °C | – | – | – | – | –
4 | O=C(OCCN1CCCCC1)c1ccc(/N=N/Nc2ccc(C(=O)OCCN3CCCCC3)cc2)cc1 | – | 11 µM | 13 µM | – | > 100 µM | – | – | 14 µM | 14.5 °C | – | 5.7 µM | – | 7.7 °C | – | – | – | –
5 | c1ccc(-c2c3ccccc3nc3ccccc23)cc1 | 0.4 °C | 23 µM | 22 µM | > 100 µM | 80 µM | 0.4 °C | – | 18 µM | 1.3 °C | – | 175 µM | – | – | 0.6 °C | – | – | –
6 | Cc1nc(-c2c3ccccc3nc3ccccc23)sc1CCOC(=O)c1ccc(/N=N/Nc2ccc(C(=O)OCCN(C)C)cc2)cc1 | < 0.2 °C | 16 µM | 35 µM | 3.1 µM | 3.2 µM | – | 1.7 °C | 66 µM | – | – | 3.6 µM | 3 °C | – | – | 1.8 °C | – | –
7 | Cc1nc(-c2c3ccccc3nc3ccccc23)sc1CCOC(=O)c1ccc(N/N=N/c2ccc(C(=N)N)cc2)cc1 | – | 12 µM | 18 µM | 16 µM | 66 µM | – | 2.4 °C | 31 µM | – | – | 2.9 µM | – | – | – | – | – | –
8 | O=C(OCCN1CCOCC1)c1ccc(/N=N/Nc2ccc(C(=O)OCCN3CCOCC3)cc2)cc1 | – | 14 µM | 15 µM | – | > 100 µM | – | – | 17 µM | 3.6 °C | – | 6.8 µM | – | – | – | – | 1.4 °C | –
9 | Cc1nc(-c2c3ccccc3nc3ccccc23)sc1CCOC(=O)c1ccc(/N=N/Nc2cccc(C(=O)OCCN(C)C)c2)cc1 | < 0.2 °C | 14 µM | 17 µM | 3.8 µM | 3 µM | – | 1.6 °C | 34 µM | – | – | 1.2 µM | 2.1 °C | – | – | – | – | –
10 | Cc1nc(-c2c3ccccc3nc3ccccc23)sc1CCOC(=O)c1ccc(N/N=N/c2ccc(C(=O)OCCN3CCCCC3)cc2)cc1 | 0.2 °C | 14 µM | 27 µM | 3.9 µM | 6.2 µM | – | 1.9 °C | 52 µM | 2.4 °C | – | 3.2 µM | – | 1.5 °C | – | – | – | –
11 | Cc1nc(-c2c3ccccc3nc3ccccc23)sc1CCOC(=O)c1ccc(N/N=N/c2ccc(C(N)=O)cc2)cc1 | – | 21 µM | 26 µM | 5.3 µM | 28 µM | – | – | 36 µM | – | – | 96 µM | – | – | – | – | – | –
12 | N=C(N)c1ccc(/N=N/Nc2ccc(C(=N)N)cc2)cc1 [DIMINAZENE] | – | 5 µM | 9 µM | – | 32 µM | 7.9 °C | – | 19 µM | 9.3 °C | – | 4.4 µM | – | – | – | – | – | –
13 | Nc1ccc2cc3ccc(N)cc3nc2c1 [PROFLAVINE] | 7 °C | 24 µM | 20 µM | 0.47 µM | 2.7 µM | 11.5 °C | 24.4 °C | 14 µM | – | – | – | – | – | – | – | – | 16.4 °C
14 | CC(=O)c1ccc(N/N=N/c2ccc(C(=O)OCCc3sc(-c4c5ccccc5nc5ccccc45)nc3C)cc2)cc1 | – | 19 µM | 25 µM | > 100 µM | 100 µM | – | – | 33 µM | – | – | 123 µM | – | – | – | – | – | –
15 | Cc1nc(-c2c3ccccc3nc3ccccc23)sc1CCOC(=O)c1ccc(N/N=N/c2ccc(C(=O)OCCN3CCCC3)cc2)cc1 | 0.3 °C | 15 µM | 26 µM | 3.5 µM | 3.4 µM | 1.4 °C | 1.5 °C | 45 µM | 2.9 °C | – | 2.8 µM | – | – | – | – | – | –
16 | Cc1nc(-c2c3ccccc3nc3ccccc23)sc1CCOC(=O)c1ccc(N)cc1 | – | 24 µM | 20 µM | > 100 µM | – | 0.4 °C | 0.8 °C | 17 µM | 1.1 °C | – | 230 µM | – | – | – | – | – | –
17 | c1ccc2nc3ccccc3cc2c1 [ACRIDINE] | 0.8 °C | 26 µM | 24 µM | > 100 µM | 45 µM | 0.7 °C | 0.7 °C | 22 µM | 1.7 °C | – | 142 µM | – | – | – | – | – | –
18 | Nc1ccc2c(=O)c3ccc(N)cc3[nH]c2c1 | – | – | – | > 100 µM | 67 µM | – | – | – | – | – | – | – | – | – | – | – | –
19 | Cc1nc(-c2c3ccccc3nc3ccccc23)sc1CCO | < 0.2 °C | 22 µM | 21 µM | > 100 µM | – | < 0.2 °C | 0.7 °C | 19 µM | 1 °C | – | 190 µM | – | – | – | – | – | –
